According to ChEMBL document CHEMBL4725388, “Characterization of Aminobenzylphenols as Protein Disulfide Isomerase Inhibitors in Glioblastoma Cell Lines” (J Med Chem, 2020):

What was measured:
[1] = biological target: Protein disulfide-isomerase (Homo sapiens, UniProt P07237); test: Inhibition of recombinant human wild-type N-terminal His-tagged PDIA1 expressed in Escherichia coli strain BL21(DE3) using bovine insulin as substrate preincubated for 1 hr followed by substrate addition
Outline: (§1)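 IC50 from dose-response curves; PDI reductase assay for enzyme, MTT in U-87 MG cells for cytotoxicity; mean ± SD of at least three independent experiments.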

U-87 MG = test: Cytotoxicity against human U-87 MG cells assessed as growth inhibition measured after 72 hrs by MTT assay; assay type: functional, cell-based, U-87MG ATCC; outline: as §1

Sequence of Protein disulfide-isomerase (P07237 whole entry): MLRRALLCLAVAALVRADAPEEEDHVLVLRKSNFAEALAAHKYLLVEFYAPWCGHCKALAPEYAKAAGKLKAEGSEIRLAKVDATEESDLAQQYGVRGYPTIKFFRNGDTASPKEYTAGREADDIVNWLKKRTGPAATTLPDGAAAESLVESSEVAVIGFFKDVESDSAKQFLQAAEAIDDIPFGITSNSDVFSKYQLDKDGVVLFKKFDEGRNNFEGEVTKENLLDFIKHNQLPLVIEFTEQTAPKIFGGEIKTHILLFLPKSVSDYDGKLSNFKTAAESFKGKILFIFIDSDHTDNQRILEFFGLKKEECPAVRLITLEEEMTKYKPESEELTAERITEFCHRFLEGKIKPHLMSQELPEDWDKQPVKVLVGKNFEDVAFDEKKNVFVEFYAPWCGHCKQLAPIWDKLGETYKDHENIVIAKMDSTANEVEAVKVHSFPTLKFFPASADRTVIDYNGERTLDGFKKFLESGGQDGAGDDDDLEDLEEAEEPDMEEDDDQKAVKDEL

SMILES	IC50 [1] [nM]	IC50 (U-87 MG) [nM]
Oc1c(C(c2ccc(F)cc2)N2CCCCC2)ccc2cncnc12 (centres undefined)	4860	
COc1ccc(C(c2cc3c(cc2O)OCO3)N2CCCCC2)cc1 (centres undefined)	880	28300
Oc1c(C(c2ccc(F)cc2)N2CCCCC2)ccc2cnccc12 (centres undefined)	610	
Oc1c(C(c2ccc(F)cc2)N2CCCCC2)ccc2scnc12 (centres undefined)	570	
Oc1ccc2cnccc2c1C(c1ccc(F)cc1)N1CCCCC1 (centres undefined)	> 100000	
Oc1cc(F)ccc1C(c1ccc2ccoc2c1O)N1CCCCC1 (centres undefined)	1070	
Oc1cc2c(cc1C(Nc1ncccn1)c1ccc3c(c1)OCO3)OCO2 (centres undefined)	1180	> 10000
Cc1ccnc(NC(c2ccc3cccnc3c2O)c2c(Cl)cccc2Cl)c1 (centres undefined)	> 40000	7200
Oc1cc2c(cc1C(c1ccc(Cl)cc1)N1CCOCC1)OCO2 (centres undefined)	92	> 30000
CN(C)c1cccc(C(c2ccc(F)cc2)N2CCCCC2)c1O (centres undefined)	> 30000	
Oc1cc2c(cc1C(c1ccc(F)cc1)N1CCCCC1)NCC2 (centres undefined)	7010	
Oc1c(C(c2ccc(F)cc2)N2CCCCC2)ccc2nccnc12 (centres undefined)	660	
Cc1ccnc(NC(c2ccc(F)cc2)c2ccc3cccnc3c2O)c1 (centres undefined)	140	> 10000
Oc1c(C(Nc2ccccn2)c2c(Cl)cccc2Cl)ccc2cccnc12 (centres undefined)	1890	6900
Oc1ccc2[nH]ccc2c1C(c1ccc(F)cc1)N1CCCCC1 (centres undefined)	1810	
Cc1ccc(C)c(C(Nc2ccccn2)c2ccc3cccnc3c2O)c1 (centres undefined)	730	13800
Cc1ccnc(NC(c2ccc([N+](=O)[O-])cc2)c2ccc3cccnc3c2O)c1 (centres undefined)	530	3400
Oc1c(C(c2ccc(F)cc2)N2CCCCC2)ccc2c1OCO2 (centres undefined)	2830	
CCc1ccc(C(Nc2cc(C)ccn2)c2ccc3cccnc3c2O)cc1 (centres undefined)	5390	8900
Oc1ccc2[nH]ncc2c1C(c1ccc(-c2cncnc2)cc1)N1CCCCC1 (centres undefined)	830	
COc1ccc(C(c2cc3c(cc2O)OCO3)N2CCOCC2)cc1 (centres undefined)	130	> 10000
O=[N+]([O-])c1ccc(NC(c2ccccc2)c2ccc3cccnc3c2O)cc1 (centres undefined)	150	> 10000

SMILES	IC50 [1] [nM]	IC50 (U-87 MG) [nM]
CN(C)c1ccc(C(c2cc3c(cc2O)OCO3)N2CCCCC2)cc1 (centres undefined)	1270	24700
Cc1ccnc(NC(c2ccc(C(F)(F)F)cc2)c2ccc3cccnc3c2O)c1 (centres undefined)	26500	2100
Oc1cc2c(cc1C(c1ccc(F)cc1)N1CCOCC1)OCO2 (centres undefined)	230	> 30000
Oc1c(C(c2ccc(F)cc2)N2CCCCC2)ccc2c1OCCO2 (centres undefined)	290	
Oc1c(C(c2ccc(F)cc2)N2CCCCC2)ccc2c1CCC2 (centres undefined)	> 10000	
COc1cc(C(c2cc3c(cc2O)OCO3)N2CCOCC2)cc(OC)c1OC (centres undefined)	640	> 10000
Cc1ccc(C(Nc2ccccn2)c2ccc3cccnc3c2O)cc1 (centres undefined)	460	> 10000
Oc1ccc(C(c2cc3c(cc2O)OCO3)N2CCNCC2)cc1 (centres undefined)	680	> 30000
O=[N+]([O-])c1ccc(C(c2c(O)ccc3[nH]ncc23)N2CCCCC2)cc1 (centres undefined)	520	
O=C(O)c1ccc(NC(c2ccccc2)c2ccc3cccnc3c2O)cc1 (centres undefined)	300	> 10000
Oc1cc2c(cc1C(c1ccc3c(c1)OCO3)N1CCCC1)OCO2 (centres undefined)	23	> 30000
COc1ccccc1NC(c1ccccc1)c1ccc2cccnc2c1O (centres undefined)	390	> 10000
Oc1c(C(Nc2ccccn2)c2ccccc2F)ccc2cccnc12 (centres undefined)	470	> 10000
COc1cccc(C(Nc2ncccn2)c2cc3c(cc2O)OCO3)c1O (centres undefined)	9020	> 10000
COc1ccc(C(c2cc3c(cc2O)OCO3)N2CCCCC2)c(OC)c1 (centres undefined)	2590	> 30000
Oc1ccc2[nH]ncc2c1C(c1ccc(C(F)(F)F)cc1)N1CCCCC1 (centres undefined)	710	
COc1cccc(C(c2cc3c(cc2O)OC(F)(F)O3)N2CCOCC2)c1OC (centres undefined)	510	
CNC(=O)NC(c1ccc(F)cc1)c1cc2c(cc1O)OCO2 (centres undefined)	> 30000	> 10000
Oc1c(C(c2ccc(C(F)(F)F)cc2)N2CCCCC2)ccc2ccoc12 (centres undefined)	300	
COc1ccc(C(c2cc3c(cc2O)OCO3)N2CCCC2)c(OC)c1 (centres undefined)	360	> 30000
Oc1c(C(c2ccc3c(c2)OC(F)(F)O3)N2CCCCC2)ccc2ccoc12 (centres undefined)	< 200	

The next lines start with results.

IC50 [1] [nM]	SMILES	IC50 (U-87 MG) [nM]
< 200	Cc1ccnc(NC(c2ccccc2)c2ccc3cccnc3c2O)c1 (centres undefined)	> 10000
170	CCc1ccc(C(Nc2ccccn2)c2ccc3cccnc3c2O)cc1 (centres undefined)	9300
2860	COc1cccc(C(Nc2ccccn2)c2ccc3cccnc3c2O)c1 (centres undefined)	11900
> 40000	Cc1ccnc(NC(c2ccccc2Cl)c2ccc3cccnc3c2O)c1 (centres undefined)	9900
2200	COc1cc(C(Nc2ncccn2)c2cc3c(cc2O)OCO3)cc(OC)c1O (centres undefined)	> 10000
> 100000	Oc1cc2c(cc1C(c1ccc(F)cc1)N1CCCCC1)CCCC2 (centres undefined)	
340	Oc1ccccc1C(c1cc2c(cc1O)OCO2)N1CCOCC1 (centres undefined)	> 30000
960	COc1ccc(C(c2cc3c(cc2O)OCO3)N2CCCCC2)cc1OC (centres undefined)	24800
170	COc1cc(C(Nc2ccccn2)c2cc3c(cc2O)OCO3)cc(OC)c1O (centres undefined)	> 10000
900	COc1cccc(C(c2cc3c(cc2O)OCO3)N2CCOCC2)c1O (centres undefined)	> 10000
290	Oc1ccc2[nH]ncc2c1C(c1ccc(-n2cccc2)cc1)N1CCCCC1 (centres undefined)	
1230	CC(=O)c1cc2ccc(C(c3ccc(F)cc3)N3CCCCC3)c(O)c2o1 (centres undefined)	
1300	COc1ccc(C(Nc2ncccn2)c2cc3c(cc2O)OCO3)cc1 (centres undefined)	> 10000
340	Oc1ccc2[nH]ncc2c1C(c1ccc(-c2nccs2)cc1)N1CCCCC1 (centres undefined)	
> 100000	Oc1ccc2nccnc2c1C(c1ccc(F)cc1)N1CCCCC1 (centres undefined)	
> 100000	Oc1ccc2scnc2c1C(c1ccc(F)cc1)N1CCCCC1 (centres undefined)	
150	COc1ccc(C(Nc2cc(C)ccn2)c2ccc3cccnc3c2O)cc1O (centres undefined)	> 10000
180	COc1cc(C(Nc2ccc(C)cn2)c2ccc3cccnc3c2O)cc(OC)c1O (centres undefined)	7400
> 40000	Cc1ccnc(NC(c2ccc3cccnc3c2O)c2c(F)cccc2Cl)c1 (centres undefined)	20600
< 200	CN(C)c1ccc(C(c2cc3c(cc2O)OCO3)N2CCCC2)cc1 (centres undefined)	> 30000
> 40000	Cc1ccnc(NC(c2ccccc2C)c2ccc3cccnc3c2O)c1 (centres undefined)	> 10000
1480	O=C(O)c1ccccc1NC(c1ccccc1)c1ccc2cccnc2c1O (centres undefined)	> 10000
110	Oc1c(C(Nc2ccccc2)c2ccccc2)ccc2cccnc12 (centres undefined)	> 10000
12700	Oc1cc2c(cc1C(Nc1ncccn1)c1ccc(F)cc1)OCO2 (centres undefined)	> 10000
350	Oc1ccc2[nH]ncc2c1C(c1ccc(F)cc1)N1CCCCC1 (centres undefined)	
700	COc1cc(C(c2cc3c(cc2O)OCO3)N2CCCCC2)cc(OC)c1OC (centres undefined)	> 10000
620	Cc1ccnc(NC(c2ccc(OCc3ccccc3)cc2)c2ccc3cccnc3c2O)c1 (centres undefined)	9300

IC50 [1] [nM]	SMILES	IC50 (U-87 MG) [nM]
190	Cc1cc(C)c(C(Nc2ccccn2)c2ccc3cccnc3c2O)c(C)c1 (centres undefined)	10000
< 200	CCOC(=O)c1ccccc1NC(c1ccccc1)c1ccc2cccnc2c1O (centres undefined)	> 10000
< 200	Oc1cc2c(cc1C(c1ccc3c(c1)OCO3)N1CCOCC1)OCO2 (centres undefined)	> 30000
620	COc1ccc(C(c2cc3c(cc2O)OCO3)n2ccnc2)cc1 (centres undefined)	> 10000
> 40000	CNC(=O)NC(c1cc(OC)c(OC)c(OC)c1)c1cc2c(cc1O)OCO2 (centres undefined)	> 10000
880	Cc1ccnc(NC(c2ccccc2F)c2ccc3cccnc3c2O)c1 (centres undefined)	13100
410	Oc1c(C(c2ccc3c(c2)CCC3)N2CCCCC2)ccc2ccoc12 (centres undefined)	
270	Oc1cc2c(cc1C(c1ccc(F)cc1)N1CCCCC1)OCO2 (centres undefined)	> 30000
370	Oc1cccc(C(Nc2ccccn2)c2ccc3cccnc3c2O)c1Cl (centres undefined)	> 10000
670	Oc1cc2c(cc1C(c1ccc(F)cc1)n1ccnc1)OCO2 (centres undefined)	> 10000
72	Oc1cc2c(cc1C(Nc1ccccn1)c1ccc3c(c1)OCO3)OCO2 (centres undefined)	> 10000
330	COc1ccccc1C(c1cc2c(cc1O)OCO2)N1CCOCC1 (centres undefined)	27700
500	Oc1c(C(Nc2ccccn2)c2ccccc2Cl)ccc2cccnc12 (centres undefined)	9400
230	COc1cc(C(c2cc3c(cc2O)OCO3)N2CCOCC2)ccc1O (centres undefined)	27100
1520	COc1ccc(C(c2cc3c(cc2O)OCO3)N2CCCC2)cc1 (centres undefined)	22600
> 40000	Cc1ccnc(NC(c2cc(C)ccc2C)c2ccc3cccnc3c2O)c1 (centres undefined)	> 10000
560	Oc1c(C(c2ccc(F)cc2)N2CCCCC2)ccc2ccoc12 (centres undefined)	
> 40000	CNC(=O)NC(c1ccc2c(c1)OCO2)c1cc2c(cc1O)OCO2 (centres undefined)	> 10000
> 30000	Oc1ccc2ncccc2c1C(c1ccc(F)cc1)N1CCCCC1 (centres undefined)	
> 40000	NC(=O)NC(c1ccc(O)cc1)c1cc2c(cc1O)OCO2 (centres undefined)	> 10000
< 200	Oc1cc2c(cc1C(c1ccc(F)cc1)N1CCCC1)OCO2 (centres undefined)	> 30000
350	Oc1cc2c(cc1C(c1ccc3c(c1)OCO3)N1CCCCC1)OCO2 (centres undefined)	> 10000
1650	COc1cccc(C(c2cc3c(cc2O)OCO3)N2CCCC2)c1O (centres undefined)	> 10000
350	Cc1ccnc(NC(c2cccc(F)c2)c2ccc3cccnc3c2O)c1 (centres undefined)	9200
10200	Oc1ccc2ccncc2c1C(c1ccc(F)cc1)N1CCCCC1 (centres undefined)	
980	COc1cc(OC)c(C(c2cc3c(cc2O)OCO3)N2CCOCC2)c(OC)c1 (centres undefined)	13600
670	Oc1cc2c(cc1C(c1ccc(F)cc1)N1CCCCC1)OCCO2 (centres undefined)	
